FLuc inh counter: counter-screen for luciferase assay inhibitors: firefly luciferase inhibition | inhibition, % at 10 µM | AID 1006 | ATPLite firefly luciferase biochemical luminescence, 10 min | hit rate 1.5% among 200,000 | P08659;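 active = inhibition above about 50% when tested at 10 µM, limit read from the data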
Target sequence (P08659 whole entry, looked up): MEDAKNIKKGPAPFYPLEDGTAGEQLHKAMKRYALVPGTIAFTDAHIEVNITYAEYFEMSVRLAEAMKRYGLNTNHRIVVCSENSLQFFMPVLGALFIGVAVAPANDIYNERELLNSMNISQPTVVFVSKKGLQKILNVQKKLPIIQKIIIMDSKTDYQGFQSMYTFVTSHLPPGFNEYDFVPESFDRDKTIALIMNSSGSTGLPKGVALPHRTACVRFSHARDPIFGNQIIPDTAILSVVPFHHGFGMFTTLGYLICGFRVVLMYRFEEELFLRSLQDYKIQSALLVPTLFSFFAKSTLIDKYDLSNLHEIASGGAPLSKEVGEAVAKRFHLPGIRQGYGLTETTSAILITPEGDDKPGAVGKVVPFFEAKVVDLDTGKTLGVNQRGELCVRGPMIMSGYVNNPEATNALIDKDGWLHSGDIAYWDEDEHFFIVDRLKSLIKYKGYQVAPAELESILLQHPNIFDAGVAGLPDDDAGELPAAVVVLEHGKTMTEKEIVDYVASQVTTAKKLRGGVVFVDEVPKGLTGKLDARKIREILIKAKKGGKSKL
C8 TRAIL sens: caspase-8 TRAIL sensitization | NB7+C8 cells + TRAIL, ATPlite viability luminescence | inhibition (viability loss, TRAIL sensitization), % at 10 µM | hit rate 1% among 360,000 | AID 624354;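 active = compounds causing at least 50% loss of cell viability in the single-dose screen, relative to plate controls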
PPC-1+TRAIL kill: kills PPC-1 cancer cells in the presence of TRAIL; PPC-1 cells + TRAIL, ATPLite viability luminescence; cell killing (% activity), % at 4 µM or 5 µM; hit rate 0.41% among 220,000;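 active = cell killing above 50% in the first pass at 4 µM, then a duplicate retest at 5 µM averaging 50% or more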;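 also: plate controls were cells with TRAIL plus DMSO for no effect and medium-only wells lacking cells for full effect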
FLuc stim CS: firefly luciferase counter-screen for stimulation assays; ATPlite luciferase biochemical, luminescence, 10 min; 0 = ATP-free wells, 1 = DMSO control; AID 1027; activation factor at 10 µM; 200,000 tested, under 10 active;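 active = luciferase activation factor, scaled between plate controls, of at least 2 with compound at 10 µM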
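System: Luciferase/luciferin detection reagent, cell-free biochemical luciferase assay | Medium: PBS buffer for ATP | Dosing: Test compounds dosed from 2 mM stocks in 100% DMSO | Timing: 10 min at ambient temperature | Signal: Luminescence measurement of luciferase light output | Evaluation: Luciferase activation, seen as luminescence increase over controls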
The depositor's hits bear a star; . = no result shown. An excerpt weighted towards active compounds, which were near 1.6% of everything screened.

SMILES	FLuc inh counter	C8 TRAIL sens	PPC-1+TRAIL kill	FLuc stim CS
CS(=O)(=O)N1CCN(c2ccccc2NC(=O)c2ccc([N+](=O)[O-])o2)CC1	-5	-2	26	1.1
COc1ccc(/C=C2/SC(=S)N(n3c(C)ccc3C)C2=O)cc1	2	62*	27	1
N/C(=N\OC(=O)CCCc1ccccc1)c1cccnc1	50*	-11	-3	0.5
CCc1ccc(C(=O)Cn2ccsc2=N)cc1	.	59*	.	.
N/C(=N\OC(=O)c1ccc(F)cc1)c1ccc(Br)cc1	36	48	21	0.6
N#Cc1nc(NCC(F)F)nc(Nc2cc(F)cc(F)c2)n1	.	50*	.	.
O=C(Nc1nc(=O)c2ccccc2s1)c1ccc(F)cc1	54*	55*	18	0.5
CC(=O)Nc1cc(-c2cccc(C(=O)NCCN(C)C)c2)cn2c(-c3cccc(C(F)(F)F)c3)cnc12	.	65*	.	.
COc1cccc2c1C(=O)c1c(O)c3c(c(O)c1C2=O)C[C@@](O)(C(=O)CO)C[C@@H]3O[C@H]1C[C@H](N)[C@H](O)[C@H](C)O1	13	62*	54*	0.9
Cc1cccc(C(=O)Nc2ccc(C(=O)Nc3ccc(O)cc3)cc2)c1	.	68*	.	.
CCC(=O)Nc1nonc1-c1nc2ccccc2n1N(C(=O)CC)C(=O)CC	1	2	14	1
Nc1c(-c2cccc(Cl)c2)cnn1-c1ccccc1	.	10	.	.
CN1CC(c2ccccc2)C2(SC(=S)N(Cc3ccco3)C2=O)C12C(=O)Nc1ccccc12 (configuration not stated)	-2	50*	18	1
COC(=O)Cc1ccc2sc(-c3ccccc3)nc2c1	83*	63*	44	0.2
Cc1ccc(C(=O)Nc2ncc([N+](=O)[O-])s2)cc1	.	77*	.	.
CC(C)(C)c1ccc2c(c1)OC(C(=O)N/N=C\c1ccncc1)CO2 (configuration not stated)	.	-5	-5	.
Cc1ccc(F)cc1-c1cc2nc(NCCCN(C)C)n(C)c(=O)c2s1	.	2	.	.
CC(=O)c1ccc(NS(=O)(=O)c2ccc(N)cc2)cc1	-3	0	15	1
CCOc1ccc(NC(=O)CSc2nc(=O)n(Cc3ccccn3)c3c2CCC3)cc1	.	-13	.	.
CCOc1ccc2nc(NC(=O)COC)sc2c1	31	8	26	0.7
CCC(O)(CC)C(=O)NN(C(=O)CCl)c1ccccc1	-5	19	-6	1.1
COC(=O)c1c(C)[nH]c(C(=O)/C=C/c2ccccc2)c1C	58*	29	36	0.4
Cc1nc2oc3ccc(Cl)cc3c(=O)c2cc1C(=O)O	.	14	.	.
O=C(COc1ccc(Cl)cc1)Nc1cccc(-c2ccc(N3CCOCC3)nn2)c1	.	59*	.	.
O=C(O)c1cc(N/N=C/c2ccc3c(c2)OCO3)ccc1Cl	21	-3	17	0.8
SMILES	FLuc inh counter	C8 TRAIL sens	PPC-1+TRAIL kill	FLuc stim CS
Cc1cc(C)cc(NCc2cc(=O)oc3cc(C)c(O)cc23)c1	.	-10	.	.
O=C(NC(=S)Nc1nc2ccccc2s1)c1cccs1	90*	84*	13	0.1
CCOC(=O)CSc1ccc(-c2nc3ccccc3[nH]2)cn1	22	17	15	0.8
O=C(CSc1cccc2cccnc12)N/N=C/c1ccc(F)cc1	.	17	12	.
CC(=O)N(Cc1ccc(F)cc1)C1=C(NCCc2ccccc2)C(=O)c2ccccc2C1=O	-2	89*	48	1
CC(=O)Nc1ccc(NC(=O)CSc2ccc3nnc(CCNS(=O)(=O)c4ccc(C)cc4)n3n2)cc1	.	-13	.	.
O=C(c1ccccc1)c1cc(-c2ccccc2)on1	81*	19	14	0.2
COc1ccccc1N1CCN(Cc2nc3ccccc3c(=O)n2CC(C)=O)CC1	-6	-4	23	1.1
O=C(O)CCN1C(=O)c2ccncc2C1=O	0	-10	21	1
NC(=O)C1CCN(C(=O)C2CC(=O)N(c3ccc4c(c3)OCCO4)C2)CC1 (configuration not stated)	.	2	.	.
CC(=O)Oc1ccc2c(=O)c(N3C(=O)c4ccccc4C3=O)c(C)oc2c1	5	-7	30	0.9
O=C(CCc1ccccc1)c1ccc2c(c1)OCCCO2	18	6	4	0.8
CCc1nc(N)nc(N)c1-c1ccc(Cl)c(N=[N+]=[N-])c1	.	83*	.	.
COc1ccc(C(=O)Nc2nnc(SCC(=O)NC3CCCC3)s2)c(OC)c1	.	72*	.	.
COc1ccccc1N1CCN(C(c2cccs2)C(C)NC(=O)C(=O)N2CCCCC2)CC1 (configuration not stated)	.	8	.	.
CCOC(=O)N1N=C(c2ccccc2)CC1(O)C(F)(F)F (configuration not stated)	9	4	17	0.9
Cc1ccc(/C=C2/Sc3ccc(C(=O)NCCN4CCOCC4)cc3NC2=O)cc1	.	4	.	.
